Shown are actives, neighbours in structure and some others; about 11% of the full set was active somewhere.
RORa activator: RORA (human) activation; CHO-K1 Gal4-RORA LBD luciferase reporter, luminescence; percent increase over mock-subtracted basal signal; 65,000 tested, 1.5% active; activation, % at 10 µM; P35398;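 active = activation above the mean of all tested compounds plus 3 SD, cut at about 49% in these data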
Target sequence (P35398 whole entry, looked up, the tested form may be a part): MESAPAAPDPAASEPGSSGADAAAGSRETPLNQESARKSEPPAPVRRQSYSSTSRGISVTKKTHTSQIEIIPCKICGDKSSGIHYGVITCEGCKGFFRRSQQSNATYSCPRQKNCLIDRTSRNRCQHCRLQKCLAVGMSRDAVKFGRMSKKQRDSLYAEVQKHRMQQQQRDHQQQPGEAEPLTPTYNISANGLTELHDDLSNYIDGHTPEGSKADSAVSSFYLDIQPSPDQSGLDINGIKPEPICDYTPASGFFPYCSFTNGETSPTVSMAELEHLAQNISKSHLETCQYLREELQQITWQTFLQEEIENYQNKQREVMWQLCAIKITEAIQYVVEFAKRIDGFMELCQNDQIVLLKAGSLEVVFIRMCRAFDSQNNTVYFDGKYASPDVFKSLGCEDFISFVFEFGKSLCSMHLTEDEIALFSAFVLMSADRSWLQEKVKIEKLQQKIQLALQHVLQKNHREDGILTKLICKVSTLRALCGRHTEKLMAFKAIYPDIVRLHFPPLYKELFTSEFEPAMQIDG
D1 mod: allosteric modulators of human D1 dopamine receptor | P21728 | 58,000 tested, 5.9% active | B-score at 10 µM | HEK293 D1, CRE-luciferase, dopamine EC30 potentiation; actives deviate in either direction;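 active = luminescence count or its row- and column-corrected plate score outside the 99.7% band of the plate's sample wells, on either side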
SF1 activator: activators of human nuclear receptor SF-1 | activation, % at 10 µM | 65,000 tested, 1.9% active | CHO-K1 Gal4-SF-1 LBD luciferase reporter; % increase over DMSO SF-1-specific signal | Q13285;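 active = activation above the mean activation of all tested compounds plus 3 SD, cut at about 50% in these data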
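Test system: CHO-K1 cells co-transfected with Gal4 DBD–human SF-1 LBD, 5xGal4 luciferase reporter. Quantity: 4,000 cells per well. Compound: 10 µM only. Incubation: compound added 1 h post-seeding, 20 h exposure at 37 °C, 5% CO2. Detection: SteadyLite luciferase luminescence. Replication: one test per compound.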
mHtt clearance: mutant huntingtin protein clearance; HeLa Exon1htt(103Q)mCFP, aggregate imaging; zero = plate's median compound well; inhibition, % at 1.5 µM; 47,000 tested, 0.42% active;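 active = inhibition of aggregate fluorescence above about 70%, also judged a hit by eye on the cell image, limit read from the data, passing the limit was not always enough; inconclusive = no rule stated for this call; inactive = not judged a hit on image review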;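 also: cells exposed to compound for three days before fixation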
M1 antag: M1 muscarinic receptor (rat) antagonism; CHO-M1 cells, Fluo-4 calcium, ACh EC80 antagonist mode; active compounds read low; B-score at 10 µM; 64,000 tested, 3.4% active;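 active = calcium fluorescence response, raw or row-and-column corrected B-score, differing from the plate sample mean either way at a set confidence level, mostly lower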
M1 agonist: activates the M1 muscarinic receptor. B-score at 10 µM. CHO-M1 cells, Fluo-4 calcium fluorescence, agonist mode; active compounds read high. 64,000 tested, 3% active;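 active = fluorescence rise, raw or as B-score row- and column-corrected plate score, outside the 99.7% band of its plate's samples, either direction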
D1 mod confirm: D1 receptor (human) allosteric modulation, confirmed; shares compounds with D1 mod; HEK293 D1 CRE-luciferase, dopamine EC30 potentiation; active compounds read high; luminescence at 10 µM; 2,200 tested, 88% active; AID 642;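 active = luminescence in either of two replicates above the same-plate mean plus 3 SD of the low-dose dopamine control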
D1 ag no DA: secondary test of D1 modulators: activity without dopamine; HEK293 D1 CRE-luciferase, luminescence, no dopamine; active compounds read high; luminescence at 10 µM; 1,900 tested, 0.8% active; shares compounds with D1 mod; in the data active = luminescence above about 3900
Isoprot counter: counter-screen for D1 modulators: isoproterenol response in HEK293 cells; shares compounds with D1 mod; HEK293 D1 CRE-luciferase, isoproterenol EC30 counter-screen; calls only at 10 µM; 2,200 tested, 63% active; AID 647;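 active = luminescence in either replicate above plate mean of wells with a partly effective reference agonist dose plus 3 SD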;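 also: isoproterenol raises cAMP through native beta-adrenoceptor Gs so signal bypasses D1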
Large screens that a line does not name were inactive (follow-up assays come after a bar, where shown).

O=c1c2c(-c3ccco3)csc2nc(SCc2cn3cccnc3n2)n1-c1ccccc1	D1 mod 8.44 | D1 mod confirm 15872 | D1 ag no DA inactive | Isoprot counter active
O=C1N=C(c2ccccc2)C(c2ccccc2)N1 (configuration not stated)	D1 mod 8.76 (no result: RORa activator, SF1 activator) | D1 mod confirm 22264 | D1 ag no DA 20356 | Isoprot counter active
Cc1ccc(N2C(=O)c3ccccc3C2Nc2ccccc2F)nc1 (configuration not stated)	none
O=c1[nH]c(SCCOc2ccccc2)nc2ccccc12	D1 mod 5.3 | D1 mod confirm 7564 | Isoprot counter active
COc1ccc(-c2[nH]nc3c2C(c2ccoc2)C(C#N)=C(N)O3)cc1 (configuration not stated)	none (no result: RORa activator, D1 mod, SF1 activator, M1 antag, M1 agonist)
COc1ccc(-c2nnc(-c3cccnc3)o2)cc1OC	D1 mod 4.1 (no result: mHtt clearance) | D1 mod confirm 8388 | Isoprot counter active
O=C(CN(Cc1cccs1)C(=O)CNC(=O)c1ccco1)NC1CCCCC1	none (no result: D1 mod)
Nc1nc(OCC(F)(F)F)cc(Oc2ccccc2F)n1	D1 mod 8.7 | D1 mod confirm 14824 | D1 ag no DA inactive | Isoprot counter active
COC(=O)c1ccc(Oc2cc(C)nc(SC)n2)cc1	RORa activator 58, D1 mod 5.3, SF1 activator 71 | D1 mod confirm 15492 | D1 ag no DA inactive | Isoprot counter active
Cc1ccccc1OCC(O)Cn1c(NCCN(C)C)nc2c1c(=O)n(C)c(=O)n2C (configuration not stated)	D1 mod 8.2 | D1 mod confirm inactive | D1 ag no DA inactive | Isoprot counter inactive
N=c1c(S(=O)(=O)c2ccccc2)cc2c(=O)n3ccccc3nc2n1CC1CCCO1 (configuration not stated)	D1 mod 7.59 | D1 mod confirm 10760 | D1 ag no DA inactive | Isoprot counter active
O=C(NCCCN1CCOCC1)c1c(O)c2ccccc2[nH]c1=O	none (no result: D1 mod)
NC(=O)CCn1c(=O)oc2ccccc21	none
O=C(Nc1cccnc1)c1ccccc1Oc1ccccc1	D1 mod 6.3 | D1 mod confirm 15336 | D1 ag no DA inactive | Isoprot counter active
COc1ccccc1-c1nnc2sc(-c3cc4ccccc4o3)nn12	D1 mod 3.9 (no result: mHtt clearance) | D1 mod confirm 10596 | D1 ag no DA inactive | Isoprot counter active
COc1ccc(Cl)cc1NC(=O)c1nc2nc(C)cc(C(F)F)n2n1	none (no result: mHtt clearance)
COC(=O)c1ccccc1NC(=O)COc1ccc(S(=O)(=O)N2CCCC2)cc1C	D1 mod 3.2 | D1 mod confirm 5776 | D1 ag no DA inactive | Isoprot counter inactive
CCC(c1nnnn1CCOC)N(Cc1ccc(C)cc1)Cc1cc2cc(OC)ccc2[nH]c1=O (configuration not stated)	D1 mod 5.8 | D1 mod confirm 14016 | D1 ag no DA inactive | Isoprot counter active
CN(Cc1ccccc1)c1nc2c(c(=O)[nH]c(=O)n2C)n1CCCSc1ncccn1	none (no result: D1 mod, mHtt clearance)
CC(c1nnc(SCC(=O)NC(=O)NCc2ccco2)n1-c1ccc(Cl)cc1)N(C)C (configuration not stated)	none (no result: mHtt clearance)
Cc1cccc2cc(/C=C3\N=C(c4ccccc4)OC3=O)c(N3CCOCC3)nc12	none (no result: RORa activator, D1 mod, SF1 activator, M1 antag, M1 agonist)
CCN1CCN(C(=O)c2ccc3c(c2)N(Cc2ccc(F)cc2)C(=O)c2ccccc2S3=O)CC1 (configuration not stated)	none (no result: mHtt clearance)
Cc1cccc(C2CC(c3ccccc3)Nc3nc(N)nn32)c1 (configuration not stated)	D1 mod 18 | D1 mod confirm 16344 | D1 ag no DA inactive | Isoprot counter active
COc1ccccc1OCCSc1nc2ccccc2c(=O)[nH]1	none
COC(=O)c1ccc2ncccc2c1	none
COc1ccc(C)cc1S(=O)(=O)N(C)CC(=O)N1CCCCCC1	none
COc1ccc(CN2CCN(C(=O)c3ccco3)CC2)cc1	D1 mod 4.1 (no result: mHtt clearance) | D1 mod confirm inactive | D1 ag no DA inactive | Isoprot counter inactive
O=C(CN1C(=O)COc2ccccc21)N(CCCN1CCOCC1)CC1CC=CCC1 (configuration not stated)	none (no result: mHtt clearance)
CCOC(=O)C1=C(c2ccccc2)NC(SCC(=O)Nc2ccccc2C)=C(C#N)C1c1ccco1 (configuration not stated)	none (no result: mHtt clearance)
COCC(=O)Nc1nnc(Cc2ccc(OC)c(OC)c2)s1	D1 mod 9.8 (no result: mHtt clearance) | D1 mod confirm 19508 | D1 ag no DA inactive | Isoprot counter active
Cn1c(N2CCC(C(N)=O)CC2)nc2c1c(=O)n(Cc1ccc(Cl)cc1)c(=O)n2C	none (no result: mHtt clearance)
CNc1nc(Nc2ccc(C(C)=O)cc2)nc(OC(C(F)(F)F)C(F)(F)F)n1	D1 mod 20.7 (no result: RORa activator, SF1 activator) | D1 mod confirm 17924 | D1 ag no DA inactive | Isoprot counter active
CC(C)C1C(C#N)=C(N)Oc2n[nH]c(-c3ccccc3)c21 (configuration not stated)	D1 mod 3.8, M1 antag 1.3 | D1 mod confirm 13728 | D1 ag no DA inactive | Isoprot counter inactive
CC(=O)Nc1nc(CC(C)C)cc(-c2ccco2)c1C#N	D1 mod 9.7 (no result: mHtt clearance) | D1 mod confirm 15584 | Isoprot counter active
CCn1c(Cn2nnc(-c3ccccc3)n2)nnc1SCC(=O)Nc1cccc(C(C)=O)c1	none
Cc1cnc(C(=O)Nc2ccccc2-c2ccc(C)o2)cn1	none (no result: D1 mod, mHtt clearance)
COc1ccc(CCN(C)C(=O)CSc2nccn2C)cc1OC	D1 mod 4.47 (no result: mHtt clearance) | D1 mod confirm 9340 | Isoprot counter inactive
O=C1CC(C(=O)Nc2nccs2)C(c2ccccc2)O1 (configuration not stated)	none (no result: mHtt clearance)
CCOC(=O)c1cc(-c2ccc(C)o2)nn1CCC#N	D1 mod 5.6 (no result: mHtt clearance) | D1 mod confirm 19640 | D1 ag no DA inactive | Isoprot counter active
c1ccc2c(CCNc3ncnc4nc[nH]c34)cccc2c1	none (no result: RORa activator, D1 mod, SF1 activator, M1 antag, M1 agonist)
O=C(c1cccc(Br)c1)N1CCN(C(=O)c2cccc(Br)c2)CC1	none (no result: RORa activator, D1 mod, SF1 activator, M1 antag, M1 agonist)
N#CC1=C(N)SC2(CCCCC2)SC1c1ccccc1 (configuration not stated)	D1 mod 3.17 (no result: mHtt clearance) | D1 mod confirm 6560 | Isoprot counter active
O=C1CCCc2nc3nc4ccccc4n3cc21	none (no result: D1 mod, mHtt clearance)
COc1ccc2c(c1)c1ncn(CCN3CCCC3)c(=O)c1n2C	none (no result: mHtt clearance)
CC1(C)CC(=O)C2=C(C1)OC(N)=C(C#N)C2c1cccc(OC(=O)c2ccco2)c1 (configuration not stated)	D1 mod 6.3 | D1 mod confirm 5824 | D1 ag no DA inactive | Isoprot counter inactive
